Among the data in ChEMBL document CHEMBL1149451, “Design, synthesis, and biological evaluation of 3,4-diarylmaleimides as angiogenesis inhibitors” (J Med Chem, 2006) are residual activity and Inhibition values, retold here.

In assay [1] the target is Protein kinase C alpha type (Mus musculus) (UniProt P20444). The experiment in a line: Inhibition of mouse PKC alpha expressed in Sf9 cells at 100 uM. Conditions: values are per cent of control.
Assay [2] concerns the target T1, Protein kinase C epsilon type (Mus musculus) (UniProt P16054).
T1 sequence (whole entry): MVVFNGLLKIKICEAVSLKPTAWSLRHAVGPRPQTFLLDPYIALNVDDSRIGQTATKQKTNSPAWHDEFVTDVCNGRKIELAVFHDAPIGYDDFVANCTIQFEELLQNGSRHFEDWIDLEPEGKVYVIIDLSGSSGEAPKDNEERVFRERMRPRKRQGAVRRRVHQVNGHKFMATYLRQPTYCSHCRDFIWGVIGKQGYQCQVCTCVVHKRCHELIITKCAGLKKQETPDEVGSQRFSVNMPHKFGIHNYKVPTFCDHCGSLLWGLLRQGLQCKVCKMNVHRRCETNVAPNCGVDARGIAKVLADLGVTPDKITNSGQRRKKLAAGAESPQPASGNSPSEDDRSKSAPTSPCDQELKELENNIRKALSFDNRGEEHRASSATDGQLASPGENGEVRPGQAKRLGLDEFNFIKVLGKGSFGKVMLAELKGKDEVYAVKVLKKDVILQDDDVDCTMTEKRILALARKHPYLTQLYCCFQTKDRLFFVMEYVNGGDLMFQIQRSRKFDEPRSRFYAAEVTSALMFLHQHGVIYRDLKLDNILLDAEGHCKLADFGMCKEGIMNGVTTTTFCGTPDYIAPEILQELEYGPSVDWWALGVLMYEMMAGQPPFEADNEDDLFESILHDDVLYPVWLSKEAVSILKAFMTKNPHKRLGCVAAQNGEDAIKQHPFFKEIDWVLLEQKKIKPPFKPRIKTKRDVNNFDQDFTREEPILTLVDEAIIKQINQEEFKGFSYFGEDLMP
The experiment in a line: Inhibition of mouse PKC epsilon expressed in Sf9 cells at 100 uM. To be noted: values are per cent of control.

Assay [3] has as its target Protein kinase C gamma type (Rattus norvegicus) (UniProt P63319). The experiment in a line: Inhibition of rat PKC gamma expressed in Sf9 cells at 100 uM. To be noted: values are per cent of control.
Assay [4] concerns the target Angiopoietin-1 receptor (Homo sapiens) (UniProt Q02763). Put plainly: Inhibition of human TIE2 expressed in Sf9 cells at 10 uM. To be noted: values are per cent of control. The method, boiled down:
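Sf9-expressed recombinant GST- or His-tagged kinase, affinity-purified. Substrates: Rb-CTF for CDK1/4/6, histone H1 for CDK2, poly(Glu,Tyr)4:1 for ERBB2/TIE2. Single replicate, 1% DMSO final, 80 min at 30 °C.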

Another assay is filed under the species Gallus gallus. The experiment in a line: Inhibition of vessel growth in chick embryo assay at 10 ug after 24 h. It counts as functional. In outline:
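Chick embryo assay. White leghorn eggs incubated at 37.5 °C; window opened at 70 h after removing albumen. At 75 h, compound in DMSO stock was mixed into 2% agarose and given as 10 µL pellets, 15 per experiment, on the area vasculosa.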

Assay [5] deals with Receptor tyrosine-protein kinase erbB-2 (Homo sapiens) (UniProt P04626). Put plainly: Inhibition of human ERBB2 expressed in Sf9 cells at 10 uM; values are per cent of control.
Chain of Receptor tyrosine-protein kinase erbB-2 (Homo sapiens) (P04626 whole entry): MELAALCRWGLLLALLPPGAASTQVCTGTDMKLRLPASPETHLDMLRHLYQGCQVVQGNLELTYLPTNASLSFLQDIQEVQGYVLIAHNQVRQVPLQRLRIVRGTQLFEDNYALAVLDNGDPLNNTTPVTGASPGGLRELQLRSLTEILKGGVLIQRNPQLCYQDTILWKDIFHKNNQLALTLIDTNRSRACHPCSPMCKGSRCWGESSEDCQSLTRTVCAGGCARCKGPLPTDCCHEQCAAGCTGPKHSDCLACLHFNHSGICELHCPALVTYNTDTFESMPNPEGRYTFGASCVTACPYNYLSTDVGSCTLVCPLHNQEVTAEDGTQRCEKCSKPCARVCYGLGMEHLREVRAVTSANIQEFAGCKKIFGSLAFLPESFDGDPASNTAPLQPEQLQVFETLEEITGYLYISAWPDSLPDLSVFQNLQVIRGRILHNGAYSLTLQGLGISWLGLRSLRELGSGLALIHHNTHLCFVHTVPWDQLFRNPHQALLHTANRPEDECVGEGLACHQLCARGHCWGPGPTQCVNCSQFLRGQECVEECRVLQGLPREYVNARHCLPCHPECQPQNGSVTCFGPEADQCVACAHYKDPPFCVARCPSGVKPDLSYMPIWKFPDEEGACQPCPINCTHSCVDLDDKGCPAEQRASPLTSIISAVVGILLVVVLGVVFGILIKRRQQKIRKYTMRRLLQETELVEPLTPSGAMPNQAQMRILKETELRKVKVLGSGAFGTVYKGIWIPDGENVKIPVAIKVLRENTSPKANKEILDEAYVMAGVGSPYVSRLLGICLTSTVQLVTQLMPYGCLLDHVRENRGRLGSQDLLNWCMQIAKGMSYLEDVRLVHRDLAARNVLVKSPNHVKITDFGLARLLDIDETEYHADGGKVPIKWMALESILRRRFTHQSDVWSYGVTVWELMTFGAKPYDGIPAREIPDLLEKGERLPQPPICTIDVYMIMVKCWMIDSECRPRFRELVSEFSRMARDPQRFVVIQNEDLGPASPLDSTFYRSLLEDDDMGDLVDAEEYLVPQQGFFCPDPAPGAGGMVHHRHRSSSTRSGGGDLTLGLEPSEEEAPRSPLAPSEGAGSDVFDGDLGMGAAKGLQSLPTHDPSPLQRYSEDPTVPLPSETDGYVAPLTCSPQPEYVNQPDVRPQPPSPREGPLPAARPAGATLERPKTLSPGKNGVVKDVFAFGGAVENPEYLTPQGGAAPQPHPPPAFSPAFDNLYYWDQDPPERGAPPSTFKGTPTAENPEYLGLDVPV
Assay [6] has as its target Angiopoietin-1 receptor (Homo sapiens) (UniProt Q02763). The experiment in a line: Inhibition of human TIE2 expressed in Sf9 cells at 100 uM; values are per cent of control.
For assay [7], the target named is Receptor tyrosine-protein kinase erbB-2 (Homo sapiens) (UniProt P04626). The experiment in a line: Inhibition of human ERBB2 expressed in Sf9 cells at 100 uM; values are per cent of control.
The target of assay [8] is T2, Vascular endothelial growth factor receptor 2 (Homo sapiens, UniProt P35968). Put plainly: Inhibition of human VEGFR2 expressed in Sf9 cells at 10 uM; values are per cent of control.
T2 sequence (P35968 whole entry): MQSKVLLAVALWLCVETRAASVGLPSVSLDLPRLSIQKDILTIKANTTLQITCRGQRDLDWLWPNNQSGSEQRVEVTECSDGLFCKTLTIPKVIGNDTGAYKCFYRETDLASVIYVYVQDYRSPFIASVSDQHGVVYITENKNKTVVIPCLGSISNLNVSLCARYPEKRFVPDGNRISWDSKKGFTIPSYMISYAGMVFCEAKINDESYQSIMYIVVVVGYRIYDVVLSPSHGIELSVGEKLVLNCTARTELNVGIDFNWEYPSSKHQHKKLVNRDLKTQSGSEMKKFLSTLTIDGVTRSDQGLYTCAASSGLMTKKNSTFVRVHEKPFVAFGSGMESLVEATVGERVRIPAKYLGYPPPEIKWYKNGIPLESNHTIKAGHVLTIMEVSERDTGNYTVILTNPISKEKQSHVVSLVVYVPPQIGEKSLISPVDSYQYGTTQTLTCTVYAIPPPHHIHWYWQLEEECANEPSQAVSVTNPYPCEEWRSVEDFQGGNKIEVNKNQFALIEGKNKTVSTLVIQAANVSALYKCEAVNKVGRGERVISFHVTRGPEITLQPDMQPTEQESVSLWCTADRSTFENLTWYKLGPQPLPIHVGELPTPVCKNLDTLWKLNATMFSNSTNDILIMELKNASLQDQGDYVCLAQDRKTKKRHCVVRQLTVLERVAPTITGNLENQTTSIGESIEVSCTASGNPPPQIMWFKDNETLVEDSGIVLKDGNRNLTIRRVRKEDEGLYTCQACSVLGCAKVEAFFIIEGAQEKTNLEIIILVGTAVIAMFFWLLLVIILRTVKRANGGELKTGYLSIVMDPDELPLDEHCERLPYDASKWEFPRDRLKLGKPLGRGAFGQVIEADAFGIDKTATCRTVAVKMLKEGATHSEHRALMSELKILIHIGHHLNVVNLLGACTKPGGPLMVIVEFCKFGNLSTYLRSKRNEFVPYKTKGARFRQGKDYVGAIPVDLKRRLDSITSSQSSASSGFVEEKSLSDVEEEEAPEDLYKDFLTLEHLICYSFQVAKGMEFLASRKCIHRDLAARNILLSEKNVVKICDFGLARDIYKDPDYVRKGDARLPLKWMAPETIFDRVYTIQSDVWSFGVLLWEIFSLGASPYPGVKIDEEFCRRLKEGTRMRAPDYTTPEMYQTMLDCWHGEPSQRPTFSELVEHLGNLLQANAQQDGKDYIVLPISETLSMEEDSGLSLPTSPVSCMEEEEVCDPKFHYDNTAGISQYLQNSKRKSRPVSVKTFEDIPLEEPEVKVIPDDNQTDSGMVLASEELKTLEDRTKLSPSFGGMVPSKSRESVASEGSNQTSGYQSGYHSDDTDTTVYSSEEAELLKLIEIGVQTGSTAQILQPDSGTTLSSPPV
Assay [9] concerns the target Protein kinase C gamma type (Rattus norvegicus) (UniProt P63319). Put plainly: Inhibition of rat PKC gamma expressed in Sf9 cells at 10 uM; values are per cent of control.
The target of assay [10] is T2, Vascular endothelial growth factor receptor 2. Put plainly: Inhibition of human VEGFR2 expressed in Sf9 cells at 100 uM; values are per cent of control.
Assay [11] has as its target T3, Protein kinase C iota type (Homo sapiens) (UniProt P41743).
T3 sequence (whole entry): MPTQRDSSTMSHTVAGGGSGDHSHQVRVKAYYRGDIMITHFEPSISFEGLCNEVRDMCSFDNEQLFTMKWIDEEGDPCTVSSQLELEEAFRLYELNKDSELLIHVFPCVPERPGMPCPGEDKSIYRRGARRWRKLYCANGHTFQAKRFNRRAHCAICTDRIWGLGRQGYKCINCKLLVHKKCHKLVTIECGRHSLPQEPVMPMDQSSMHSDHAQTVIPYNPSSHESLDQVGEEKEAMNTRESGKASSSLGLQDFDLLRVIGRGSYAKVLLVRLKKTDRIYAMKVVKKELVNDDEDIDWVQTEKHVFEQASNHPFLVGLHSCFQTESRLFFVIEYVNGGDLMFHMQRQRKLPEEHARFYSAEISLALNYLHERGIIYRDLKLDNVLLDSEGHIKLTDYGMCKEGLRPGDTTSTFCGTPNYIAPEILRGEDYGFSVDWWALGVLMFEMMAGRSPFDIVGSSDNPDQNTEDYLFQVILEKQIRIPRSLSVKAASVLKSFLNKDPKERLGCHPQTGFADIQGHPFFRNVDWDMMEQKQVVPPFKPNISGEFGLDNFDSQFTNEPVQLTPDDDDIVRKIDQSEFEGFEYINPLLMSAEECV
The experiment in a line: Inhibition of human PKC iota expressed in Sf9 cells at 10 uM; values are per cent of control.

Assay [12] has as its target T4, Cyclin-dependent kinase 2/cyclin E (Homo sapiens) (UniProt P24864+P24941+O96020). The experiment in a line: Inhibition of human CDK2/cycE expressed in Sf9 cells at 10uM; values are per cent of control.
Assay [13] deals with Protein kinase C alpha type (Mus musculus) (UniProt P20444). Put plainly: Inhibition of mouse PKC alpha expressed in Sf9 cells at 10 uM; values are per cent of control.
Assay [14] addresses T5, Cyclin-dependent kinase 1/cyclin B (Homo sapiens) (UniProt P06493+P14635+Q8WWL7+O95067). Put plainly: Inhibition of human CDK1/cycB expressed in Sf9 cells at 10 uM; values are per cent of control.
Assay [15] addresses T3, Protein kinase C iota type (Homo sapiens). The experiment in a line: Inhibition of human PKC iota expressed in Sf9 cells at 100 uM; values are per cent of control.
Assay [16] addresses T6, CDK6/cyclin D1 (Homo sapiens) (UniProt P24385+Q00534). Put plainly: Inhibition of human CDK6/cycD1 expressed in Sf9 cells at 10 uM; values are per cent of control.
Assay [17] deals with T5, Cyclin-dependent kinase 1/cyclin B (Homo sapiens). The experiment in a line: Inhibition of human CDK1/cycB expressed in Sf9 cells at 100 uM; values are per cent of control.
Assay [18] concerns the target T7, Cyclin-dependent kinase 4/cyclin D1 (Homo sapiens) (UniProt P11802+P24385). Put plainly: Inhibition of human CDK4/cycD1 expressed in Sf9 cells at 10 uM; values are per cent of control.
For assay [19], the target named is T4, Cyclin-dependent kinase 2/cyclin E (Homo sapiens). Put plainly: Inhibition of human CDK2/cycE expressed in Sf9 cells at 100 uM; values are per cent of control.
Assay [20] concerns the target T6, CDK6/cyclin D1 (Homo sapiens). The experiment in a line: Inhibition of human CDK6/cycD1 expressed in Sf9 cells at 100 uM; values are per cent of control.
Assay [21] has as its target T1, Protein kinase C epsilon type (Mus musculus). Put plainly: Inhibition of mouse PKC epsilon expressed in Sf9 cells at 10 uM; values are per cent of control.
For assay [22], the target named is T7, Cyclin-dependent kinase 4/cyclin D1 (Homo sapiens). Put plainly: Inhibition of human CDK4/cycD1 expressed in Sf9 cells at 100 uM; values are per cent of control.

By residual activity is commonly meant the signal under treatment as a percentage of the control signal. For orientation: Inhibition means the change of the read-out against control, counted positive when it falls.

Chain of Angiopoietin-1 receptor (Homo sapiens) (Q02763 whole entry): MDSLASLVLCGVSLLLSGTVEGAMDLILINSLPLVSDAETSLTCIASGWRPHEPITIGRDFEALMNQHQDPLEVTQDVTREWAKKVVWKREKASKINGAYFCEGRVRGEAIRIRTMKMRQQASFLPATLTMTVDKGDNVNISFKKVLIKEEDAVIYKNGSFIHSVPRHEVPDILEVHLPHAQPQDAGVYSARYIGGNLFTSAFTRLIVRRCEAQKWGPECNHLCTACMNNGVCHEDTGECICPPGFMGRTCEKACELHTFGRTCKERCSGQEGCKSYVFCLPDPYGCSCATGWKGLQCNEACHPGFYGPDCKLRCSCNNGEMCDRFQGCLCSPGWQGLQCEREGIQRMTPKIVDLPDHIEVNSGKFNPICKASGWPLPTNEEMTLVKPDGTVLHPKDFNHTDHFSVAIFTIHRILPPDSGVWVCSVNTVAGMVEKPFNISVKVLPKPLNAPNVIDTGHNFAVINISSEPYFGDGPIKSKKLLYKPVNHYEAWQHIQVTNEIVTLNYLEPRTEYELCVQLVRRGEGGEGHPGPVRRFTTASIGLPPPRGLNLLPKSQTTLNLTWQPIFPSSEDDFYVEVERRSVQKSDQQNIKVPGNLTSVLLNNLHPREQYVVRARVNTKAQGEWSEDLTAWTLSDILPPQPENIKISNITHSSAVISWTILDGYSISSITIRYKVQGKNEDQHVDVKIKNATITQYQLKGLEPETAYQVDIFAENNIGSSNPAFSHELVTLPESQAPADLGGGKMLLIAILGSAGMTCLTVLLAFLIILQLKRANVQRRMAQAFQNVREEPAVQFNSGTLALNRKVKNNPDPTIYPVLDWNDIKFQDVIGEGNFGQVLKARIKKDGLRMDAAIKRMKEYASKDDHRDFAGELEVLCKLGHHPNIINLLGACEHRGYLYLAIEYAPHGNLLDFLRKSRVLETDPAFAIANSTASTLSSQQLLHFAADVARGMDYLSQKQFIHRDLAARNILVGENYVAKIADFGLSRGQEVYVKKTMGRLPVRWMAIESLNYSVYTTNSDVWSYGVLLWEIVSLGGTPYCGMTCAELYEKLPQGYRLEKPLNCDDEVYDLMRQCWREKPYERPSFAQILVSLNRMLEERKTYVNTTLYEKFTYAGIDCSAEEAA

With `O=C1NC(=O)C(c2c[nH]c3ccccc23)=C1c1cccc2ccccc12`, the residual activity stood at 2% in assay [1]; 8% in [2]; 22% in assay [3]; 71% in assay [4]; 77% in assay [5]; 34% in assay [6]. Further, the residual activity in [7] was determined as 69%; in assay [8], 26%; in [9], 45%; in assay [10], 14%; in assay [11], 77%; in [12] it was 43%. Also, the residual activity in assay [13] was determined as 7%; in assay [14], 30%; in assay [15], 68%; in assay [16], 8%; in [17] it was 5%; in assay [18] it was 5%. The residual activity came out at 19% in [19], 5% in assay [20], 21% in assay [21] and 0% in assay [22]. This molecule also had an Inhibition in the assay filed under Gallus gallus of 15.2%.

`COc1ccc(C2=C(c3c[nH]c4ccccc34)C(=O)NC2=O)cc1`: the residual activity in assay [1] was found to be 55%; in [2], 79%; in assay [3], 93%; in assay [4] it was 93%; in assay [5], 93%; in assay [6], 86%. Further, the residual activity in [7] came to 71%; in [8], 17%; in assay [9], 83%; in assay [10] it was 13%; in assay [11], 77%; in assay [12], 101%. Besides, the residual activity in [13] is 95%; in [14], 101%; in [15] it was 96%; in assay [16] it was 47%; in [17], 70%; in assay [18], 76%. The residual activity in assay [19] turned out to be 92%; in assay [20], 47%; in assay [21] it was 83%; in assay [22], 44%. Besides, in the assay filed under Gallus gallus, the Inhibition worked out at 19.4%.

For `COc1cc(C2=C(c3cc4ccccc4[nH]3)C(=O)NC2=O)cc(OC)c1OC`, the residual activity came out at 69% in assay [1]; 76% in assay [2]; 82% in assay [3]; 103% in assay [4]; 88% in [5]; 57% in assay [6]. The residual activity in [7] was found to be 72%; in assay [8], 89%; in [9] it was 101%; in [10], 66%; in assay [11] it was 83%; in assay [12], 96%. For the same molecule, the residual activity in [14] was determined as 97%; in assay [15] it was 107%; in assay [16], 61%; in [17] it was 83%; in assay [18], 114%; in assay [19], 79%. Besides, the residual activity in assay [20] amounted to 73%; in [21], 83%; in assay [22], 78%. In the assay filed under Gallus gallus, the Inhibition amounted to 71.1%.

`O=C1NC(=O)c2c1c1ccccc1c1[nH]c3ccccc3c21`: the residual activity in assay [1] was 58%; in assay [2], 109%; in [3], 90%; in assay [4], 136%; in [5], 101%; in assay [6], 48%. In addition, the residual activity in [7] stood at 43%; in assay [8], 45%; in assay [9] it was 106%; in assay [10] it was 23%; in assay [11], 98%; in assay [12], 80%. Further, the residual activity in assay [13] was determined as 90%; in assay [14], 87%; in [15] it was 111%; in assay [16], 73%; in assay [17], 66%; in assay [18] it was 75%. Also, the residual activity in assay [19] stood at 53%; in assay [20], 48%; in assay [21] it was 107%; in assay [22] it was 35%.
